{"source": "ChEMBL document CHEMBL1145212", "about": "“Fluorinated diaryl sulfides as serotonin transporter ligands: synthesis, structure-activity relationship study, and in vivo evaluation of fluorine-18-labeled compounds as PET imaging agents” (J Med Chem, 2005)", "conditions_in_all_cases": "tested as the 18F-labelled form", "key": {"[1]": {"target": "Sodium-dependent serotonin transporter (Rattus norvegicus) (UniProt P31652)", "sequence (P31652 whole entry)": "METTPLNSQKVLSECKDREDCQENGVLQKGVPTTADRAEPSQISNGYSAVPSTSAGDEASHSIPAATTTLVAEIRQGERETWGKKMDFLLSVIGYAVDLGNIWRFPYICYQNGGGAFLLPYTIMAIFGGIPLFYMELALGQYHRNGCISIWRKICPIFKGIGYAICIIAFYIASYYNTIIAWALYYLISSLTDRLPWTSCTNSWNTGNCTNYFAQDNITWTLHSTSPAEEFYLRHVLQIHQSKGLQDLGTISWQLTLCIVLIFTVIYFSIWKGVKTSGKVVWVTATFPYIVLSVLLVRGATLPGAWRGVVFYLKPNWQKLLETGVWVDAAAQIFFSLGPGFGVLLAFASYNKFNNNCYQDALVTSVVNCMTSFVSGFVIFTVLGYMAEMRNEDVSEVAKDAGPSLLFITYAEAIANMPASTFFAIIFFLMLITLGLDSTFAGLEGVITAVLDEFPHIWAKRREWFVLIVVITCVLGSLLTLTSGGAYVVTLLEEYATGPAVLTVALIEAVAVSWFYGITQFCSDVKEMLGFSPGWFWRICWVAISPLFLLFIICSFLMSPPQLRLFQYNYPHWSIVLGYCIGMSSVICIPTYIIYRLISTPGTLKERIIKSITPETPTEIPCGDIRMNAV", "assay": "Specific binding of [18F]AFA in rat striatum after GBR-12935 treatment; n=3", "type": "functional, tissue-based", "method_in_brief": "(§1)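 Rats, three per group, were pretreated iv with blocker at 2 mg/kg in saline, or with saline as control, 10–15 min before tail-vein F-18 radioligand (about 20 µCi). Killed at 60 min and regional %ID/g determined. Specific binding = (region activity − cerebellum activity)/cerebellum activity; mean ± SD.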"}, "[2]": {"target": "Sodium-dependent serotonin transporter (Rattus norvegicus) (UniProt P31652)", "assay": "Specific binding of [18F]AFA in rat thalamus after GBR-12935 treatment; n=3", "type": "functional, tissue-based", "method_in_brief": "as §1"}, "[3]": {"target": "Sodium-dependent serotonin transporter (Rattus norvegicus) (UniProt P31652)", "assay": "Specific binding of [18F]-AFA in rat striatum after citalopram treatment; n=3", "type": "functional, tissue-based", "method_in_brief": "as §1"}, "[4]": {"target": "Sodium-dependent serotonin transporter (Rattus norvegicus) (UniProt P31652)", "assay": "Specific binding of [18F]-AFA in rat striatum after nisoxetine treatment; n=3", "type": "functional, tissue-based", "method_in_brief": "as §1"}, "[5]": {"target": "Sodium-dependent serotonin transporter (Rattus norvegicus) (UniProt P31652)", "assay": "Specific binding of [18F]AFA in rat thalamus after citalopram treatment; n=3", "type": "functional, tissue-based", "method_in_brief": "as §1"}, "[6]": {"target": "Sodium-dependent serotonin transporter (Rattus norvegicus) (UniProt P31652)", "assay": "Specific binding of [18F]AFA in rat thalamus after nisoxetine treatment; n=3", "type": "functional, tissue-based", "method_in_brief": "as §1"}, "[7]": {"target": "Sodium-dependent serotonin transporter (Rattus norvegicus) (UniProt P31652)", "assay": "Specific binding of [18F]AFA in rat hippocampus after GBR-12935 treatment; n=3", "type": "functional, tissue-based", "method_in_brief": "as §1"}, "[8]": {"target": "Sodium-dependent serotonin transporter (Rattus norvegicus) (UniProt P31652)", "assay": "Specific binding of [18F]AFA in rat hypothalamus after GBR-12935 treatment; n=3", "type": "functional, tissue-based", "method_in_brief": "as §1"}, "[9]": {"target": "Sodium-dependent serotonin transporter (Rattus norvegicus) (UniProt P31652)", "assay": "Specific binding of [18F]AFA in rat hippocampus after citalopram treatment; n=3", "type": "functional, tissue-based", "method_in_brief": "as §1"}, "[10]": {"target": "Sodium-dependent serotonin transporter (Rattus norvegicus) (UniProt P31652)", "assay": "Specific binding of [18F]AFA in rat hippocampus after nisoxetine treatment; n=3", "type": "functional, tissue-based", "method_in_brief": "as §1"}, "[11]": {"target": "Sodium-dependent serotonin transporter (Rattus norvegicus) (UniProt P31652)", "assay": "Specific binding of [18F]AFA in rat frontal cortex after GBR-12935 treatment; n=3", "type": "functional, tissue-based", "method_in_brief": "as §1"}, "[12]": {"target": "Sodium-dependent serotonin transporter (Rattus norvegicus) (UniProt P31652)", "assay": "Specific binding of [18F]AFA in rat hypothalamus after citalopram treatment; n=3", "type": "functional, tissue-based", "method_in_brief": "as §1"}, "[13]": {"target": "Sodium-dependent serotonin transporter (Rattus norvegicus) (UniProt P31652)", "assay": "Specific binding of [18F]AFA in rat hypothalamus after nisoxetine treatment; n=3", "type": "functional, tissue-based", "method_in_brief": "as §1"}, "[14]": {"target": "Sodium-dependent serotonin transporter (Rattus norvegicus) (UniProt P31652)", "assay": "Specific binding of [18F]AFA in rat frontal cortex after citalopram treatment; n=3", "type": "functional, tissue-based", "method_in_brief": "as §1"}, "[15]": {"target": "Sodium-dependent serotonin transporter (Rattus norvegicus) (UniProt P31652)", "assay": "Specific binding of [18F]AFA in rat frontal cortex after nisoxetine treatment; n=3", "type": "functional, tissue-based", "method_in_brief": "as §1"}, "[16]": {"target": "Sodium-dependent serotonin transporter (Rattus norvegicus) (UniProt P31652)", "assay": "Specific binding in rat hypothalamus at 10 min postinjection in vivo", "type": "functional, organism-based", "method_in_brief": "(§2)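 Male Sprague-Dawley rats, n=3 per time point, received about 20 µCi of F-18 radioligand in saline iv by tail vein and were killed at 10–120 min. %ID/g was measured with decay and tail-residual correction. Hypothalamic specific binding = (%ID/g hypothalamus − %ID/g cerebellum)/%ID/g cerebellum; mean ± SD.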"}, "[17]": {"target": "Sodium-dependent serotonin transporter (Rattus norvegicus) (UniProt P31652)", "assay": "Specific binding in rat hypothalamus at 30 min postinjection in vivo", "type": "functional, organism-based", "method_in_brief": "as §2"}, "[18]": {"target": "Sodium-dependent serotonin transporter (Rattus norvegicus) (UniProt P31652)", "assay": "Specific binding in rat hypothalamus at 60 min postinjection in vivo", "type": "functional, organism-based", "method_in_brief": "as §2"}, "[19]": {"target": "Sodium-dependent serotonin transporter (Rattus norvegicus) (UniProt P31652)", "assay": "Specific binding in rat hypothalamus at 90 min postinjection in vivo", "type": "functional, organism-based", "method_in_brief": "as §2"}, "[20]": {"target": "Sodium-dependent serotonin transporter (Rattus norvegicus) (UniProt P31652)", "assay": "Specific binding in rat hypothalamus at 120 min postinjection in vivo", "type": "functional, organism-based", "method_in_brief": "as §2"}, "[21]": {"species": "Rattus norvegicus", "assay": "Regional uptake of [18F]AFA in blood of rat pretreated with compound 7e; n=3", "type": "functional, organism-based"}, "[22]": {"species": "Rattus norvegicus", "assay": "Regional uptake of [18F]-AFA in striatum of rat pretreated with compound 7e; n=3", "type": "functional, organism-based"}, "[23]": {"species": "Rattus norvegicus", "assay": "Regional uptake of [18F]AFA in cerebellum of rat pretreated with compound 7e; n=3", "type": "functional, organism-based"}, "[24]": {"species": "Rattus norvegicus", "assay": "Regional uptake of [18F]-AFA in blood of rat pretreated with compound GBR-12935; n=3", "type": "functional, organism-based", "method_in_brief": "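Male Sprague-Dawley rats, three per group, received blocker (2 mg/kg iv in saline) or saline only (controls) 10–15 min before about 20 µCi of tail-vein F-18 radioligand. Killed 60 min after tracer. Blood and brain regions weighed and gamma-counted. %ID/g was decay- and tail-corrected; mean ± SD.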"}}}
{"smiles": "CN(C)Cc1ccccc1Sc1ccc(CCF)cc1N", "values": [{"measurement": "Specific binding", "setting": "[1]", "result": 2.62, "unit": "%ID/g"}, {"measurement": "Specific binding", "setting": "[2]", "result": 3.38, "unit": "%ID/g"}, {"measurement": "Specific binding", "setting": "[3]", "result": 0.5, "unit": "%ID/g"}, {"measurement": "Specific binding", "setting": "[4]", "result": 2.1, "unit": "%ID/g"}, {"measurement": "Specific binding", "setting": "[5]", "result": 0.89, "unit": "%ID/g"}, {"measurement": "Specific binding", "setting": "[6]", "result": 3.56, "unit": "%ID/g"}, {"measurement": "Specific binding", "setting": "[7]", "result": 2.18, "unit": "%ID/g"}, {"measurement": "Specific binding", "setting": "[8]", "result": 3.85, "unit": "%ID/g"}, {"measurement": "Specific binding", "setting": "[9]", "result": 0.54, "unit": "%ID/g"}, {"measurement": "Specific binding", "setting": "[10]", "result": 1.63, "unit": "%ID/g"}, {"measurement": "Specific binding", "setting": "[11]", "result": 1.98, "unit": "%ID/g"}, {"measurement": "Specific binding", "setting": "[12]", "result": 1, "unit": "%ID/g"}, {"measurement": "Specific binding", "setting": "[13]", "result": 4, "unit": "%ID/g"}, {"measurement": "Specific binding", "setting": "[14]", "result": 0.31, "unit": "%ID/g"}, {"measurement": "Specific binding", "setting": "[15]", "result": 1.82, "unit": "%ID/g"}, {"measurement": "Specific binding", "setting": "[16]", "result": 0.96, "unit": "%ID/g"}, {"measurement": "Specific binding", "setting": "[17]", "result": 2.22, "unit": "%ID/g"}, {"measurement": "Specific binding", "setting": "[18]", "result": 3.35, "unit": "%ID/g"}, {"measurement": "Specific binding (dimensionless ratio)", "setting": "[19]", "result": 4.36}, {"measurement": "Specific binding (dimensionless ratio)", "setting": "[20]", "result": 4.5}, {"measurement": "Uptake", "setting": "[21]", "result": 0.06, "unit": "%ID/g"}, {"measurement": "Uptake", "setting": "[22]", "result": 0.11, "unit": "%ID/g"}, {"measurement": "Uptake", "setting": "[23]", "result": 0.07, "unit": "%ID/g"}, {"measurement": "Uptake", "setting": "[24]", "result": 0.06, "unit": "%ID/g"}]}
